In ChEMBL document CHEMBL4118259, “Synthesis of sulfadiazinyl acyl/aryl thiourea derivatives as calf intestinal alkaline phosphatase inhibitors, pharmacokinetic properties, lead optimization, Lineweaver-Burk plot evaluation and binding analysis” (Bioorg Med Chem, 2018) one finds Activity data, which are given here for eleven molecules.

Active and inactive are the calls of the source. The rule behind the calls is not given here.

This assay in a line: Antioxidant activity assessed as DPPH radical scavenging activity at 100 ug/ml measured after 30 mins. Type of assay: functional. An outline of the steps:
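DPPH radical scavenging with compounds at 100 µg/mL; mixture incubated at room temperature for 30 min, absorbance read at 517 nm; ascorbic acid as reference inhibitor; percentage activity given as mean ± SEM.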
(DPPH is a stable violet radical that fades when it is reduced.)
In the case of `O=C1O[C@H]([C@@H](O)CO)C(O)=C1O`, the result was Active. As to `O=C(NC(=S)Nc1ccc(S(=O)(=O)Nc2ncccn2)cc1)c1ccc(F)cc1`, the outcome was inactive. Next, `O=C(NC(=S)Nc1ccc(S(=O)(=O)Nc2ncccn2)cc1)c1ccc(Cl)cc1`: “inactive”; `COc1ccc(C(=O)NC(=S)Nc2ccc(S(=O)(=O)Nc3ncccn3)cc2)cc1`: “inactive”; `CCCC(=O)NC(=S)Nc1ccc(S(=O)(=O)Nc2ncccn2)cc1`: “inactive”. Take `CC(=O)NC(=S)Nc1ccc(S(=O)(=O)Nc2ncccn2)cc1`: the result was inactive. As to `O=C(NC(=S)Nc1ccc(S(=O)(=O)Nc2ncccn2)cc1)c1cc([N+](=O)[O-])cc([N+](=O)[O-])c1`, the outcome was Active. On to `CCCCCCCC(=O)NC(=S)Nc1ccc(S(=O)(=O)Nc2ncccn2)cc1`, for which the result was inactive. Then `O=C(NC(=S)Nc1ccc(S(=O)(=O)Nc2ncccn2)cc1)c1ccccc1Cl`, with “inactive”; and `CCCCCCC(=O)NC(=S)Nc1ccc(S(=O)(=O)Nc2ncccn2)cc1`, with “inactive”; and `O=C(NC(=S)Nc1ccc(S(=O)(=O)Nc2ncccn2)cc1)c1ccc(Cl)cc1Cl`, with “Active”.
